Reference: ChEMBL document CHEMBL2429794, “Tuning the antibacterial activity of amphiphilic neamine derivatives and comparison to paromamine homologues” (J Med Chem, 2013)
Values after ≈ are worked out from the molar mass of the structure shown.

What was measured:
Staphylococcus aureus [1] = assay: Antibacterial activity against fluoroquinolone-resistant Staphylococcus aureus 1199B expressing NorA efflux pump after 24 hrs by geometric microdilution method; format: functional
In short: (§1)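 Broth cultures were incubated in plates at 37 °C, and growth was read as absorbance at 650 nm after 1, 4, 7 and 24 h. Ampicillin (16 mg/L) was the positive control and DMSO the negative control. Each MIC (μg/mL) is the average of at least three determinations.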

[2] = Cytotoxicity against murine J774 cells assessed as cell viability at 10 uM after 24 hrs by MTT assay relative to control; format: cell-based; details: mouse, read-out: Activity
In short: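 Murine J774 macrophages were exposed for 24 h to compounds at 10 μM, then incubated 1 h with 0.2 mg/mL MTT. Viability was read from mitochondrial reduction of MTT to purple formazan, expressed as percent viability, and averaged over three experiments.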

Escherichia coli [3] = assay: microbe, parasite or virus in culture; details: ATCC 25922, 24 h
Pseudomonas aeruginosa [4] = assay: Antibacterial activity against Pseudomonas aeruginosa F03 expressing AAC6'-2A after 24 hrs by geometric microdilution method; format: functional; details: F03, 24 h
Staphylococcus aureus [5] = assay: Antibacterial activity against Staphylococcus aureus expressing aminoglycoside-[…] after 24 hrs by geometric microdilution method; format: functional; in short: as §1
Staphylococcus aureus [6] = assay: Antibacterial activity against healthcare-acquired methicillin-resistant Staphylococcus aureus ATCC 33592 after 24 hrs by geometric microdilution method; format: functional; details: ATCC 33592, 24 h; in short: as §1
Escherichia coli [7] = assay: Antibacterial activity against Escherichia coli PAZ505H8101 expressing AAC6'-1B after 24 hrs by geometric microdilution method; format: functional; details: PAZ505H8101, 24 h
Escherichia coli [8] = assay: Antibacterial activity against Escherichia coli L58058.1 expressing ANT2''-1A after 24 hrs by geometric microdilution method; format: functional; details: L58058.1, 24 h
Staphylococcus aureus [9] = assay: Antibacterial activity against Staphylococcus aureus expressing aminoglycoside-6'-N-acetyltransferase/2''-O-phosphoryltransferase after 24 hrs by geometric microdilution method; format: functional; in short: as §1
Staphylococcus aureus [10] = assay: Antibacterial activity against Staphylococcus aureus expressing aminoglycoside-3'-O-phosphoryltransferase after 24 hrs by geometric microdilution method; format: functional; in short: as §1
Pseudomonas aeruginosa [11] = assay: Antibacterial activity against Pseudomonas aeruginosa PA22 (PT629) expressing MexXY after 24 hrs by geometric microdilution method; format: functional
Staphylococcus aureus [12] = assay: Antibacterial activity against vancomycin-resistant Staphylococcus aureus VRS2 after 24 hrs by geometric microdilution method; format: functional; details: VRS2, 24 h; in short: as §1
Staphylococcus aureus [13] = assay: microbe, parasite or virus in culture; details: ATCC 25923, 24 h
Pseudomonas aeruginosa [14] = assay: Antibacterial activity against Pseudomonas aeruginosa ATCC 27853 after 24 hrs by geometric microdilution method; format: functional; details: ATCC 27853, 24 h
Klebsiella pneumoniae = assay: Antibacterial activity against Klebsiella pneumoniae ATCC 700603 after 24 hrs by geometric microdilution method; format: functional; details: ATCC 700603, 24 h
[15] = Ratio of cytotoxicity against murine J774 cells to antibacterial activity against vancomycin-resistant Staphylococcus aureus VRS2; format: toxicity, cell-based; details: mouse
Staphylococcus aureus [16] = assay: Antibacterial activity against 14- and 15-membered macrolide-resistant Staphylococcus aureus expressing MsrA efflux pump after 24 hrs by geometric microdilution method; format: functional; in short: as §1
Acinetobacter lwoffii [17] = assay: Antibacterial activity against Acinetobacter lwoffii AI.88-483 expressing APH3'-6A after 24 hrs by geometric microdilution method; format: functional; details: AI.88-483, 24 h
Acinetobacter lwoffii [18] = assay: Antibacterial activity against Acinetobacter lwoffii ATCC 17925 after 24 hrs by geometric microdilution method; format: functional; details: ATCC 17925, 24 h
[19] = Ratio of cytotoxicity against murine J774 cells to antibacterial activity against healthcare-acquired methicillin-resistant Staphylococcus aureus ATCC 33592; format: toxicity, cell-based; details: mouse
[20] = Ratio of cytotoxicity against murine J774 cells to antibacterial activity against Pseudomonas aeruginosa PA22 (PT629) expressing MexXY; format: toxicity, cell-based; details: mouse
[21] = Ratio of cytotoxicity against murine J774 cells to antibacterial activity against Pseudomonas aeruginosa F03 expressing AAC6'-2A; format: toxicity, cell-based; details: mouse
[22] = Ratio of cytotoxicity against murine J774 cells to antibacterial activity against Pseudomonas aeruginosa ATCC 27853; format: toxicity, cell-based; details: mouse

Row | SMILES | MIC (Staphylococcus aureus [1]) [µg/mL] | viability at 24 h, 10 µM [2] [%] | MIC (Escherichia coli [3]) [µg/mL] | MIC (Pseudomonas aeruginosa [4]) [µg/mL] | MIC (Staphylococcus aureus [5]) [µg/mL] | MIC (Staphylococcus aureus [6]) [µg/mL] | MIC (Escherichia coli [7]) [µg/mL] | MIC (Escherichia coli [8]) [µg/mL] | MIC (Staphylococcus aureus [9]) [µg/mL] | MIC (Staphylococcus aureus [10]) [µg/mL] | MIC (Pseudomonas aeruginosa [11]) [µg/mL] | MIC (Staphylococcus aureus [12]) [µg/mL] | MIC (Staphylococcus aureus [13]) [µg/mL] | MIC (Pseudomonas aeruginosa [14]) [µg/mL] | MIC (Klebsiella pneumoniae) [µg/mL] | MIC (Staphylococcus aureus [16]) [µg/mL] | MIC (Acinetobacter lwoffii [17]) [µg/mL] | MIC (Acinetobacter lwoffii [18]) [µg/mL] | further results
1 | NC[C@H]1O[C@H](O[C@H]2[C@H](O)[C@@H](OCCCCCCc3ccc4ccccc4c3)[C@H](N)C[C@@H]2N)[C@H](N)[C@@H](OCCCCCCc2ccc3ccccc3c2)[C@@H]1O | > 128 | < 50 | 128 (≈ 172 µM) | 64 (≈ 86.1 µM) | > 128 | > 128 | 64 (≈ 86.1 µM) | 128 (≈ 172 µM) | 128 (≈ 172 µM) | 64 (≈ 86.1 µM) | 64 (≈ 86.1 µM) | > 128 | 64 (≈ 86.1 µM) | 32 (≈ 43.1 µM) |  |  |  |  | 
2 | NC[C@H]1O[C@H](O[C@H]2[C@H](O)[C@@H](OCCCCc3ccc4ccccc4c3)[C@H](N)C[C@@H]2N)[C@H](N)[C@@H](OCCCCc2ccc3ccccc3c2)[C@@H]1O | 2 (≈ 2.91 µM) | 80 | 8 (≈ 11.6 µM) | 8 (≈ 11.6 µM) | 1 (≈ 1.46 µM) | 2 (≈ 2.91 µM) | 4 (≈ 5.82 µM) | 8 (≈ 11.6 µM) | 2 (≈ 2.91 µM) | 1 (≈ 1.46 µM) | 8 (≈ 11.6 µM) | 2 (≈ 2.91 µM) | 2 (≈ 2.91 µM) | 4 (≈ 5.82 µM) | 32 (≈ 46.6 µM) | 0.25 (≈ 0.364 µM) | 64 (≈ 93.2 µM) | 4 (≈ 5.82 µM) | selectivity ratio [15]: > 5
3 | NC[C@H]1O[C@H](O[C@H]2[C@H](O)[C@@H](OCCCc3ccc4ccccc4c3)[C@H](N)C[C@@H]2N)[C@H](N)[C@@H](OCCCc2ccc3ccccc3c2)[C@@H]1O | 2 (≈ 3.04 µM) | 90 | 16 (≈ 24.3 µM) | 16 (≈ 24.3 µM) | 1 (≈ 1.52 µM) | 2 (≈ 3.04 µM) | 8 (≈ 12.1 µM) | 16 (≈ 24.3 µM) | 2 (≈ 3.04 µM) | 1 (≈ 1.52 µM) | 16 (≈ 24.3 µM) | 1 (≈ 1.52 µM) | 2 (≈ 3.04 µM) | 4 (≈ 6.07 µM) |  | 0.5 (≈ 0.759 µM) |  |  | selectivity ratio [15]: 11; selectivity ratio [19]: 5.5
4 | N[C@H]1[C@@H](O[C@H]2[C@H](O)[C@@H](OCc3ccc4ccccc4c3)[C@H](N)C[C@@H]2N)O[C@H](CO)[C@@H](OCc2ccc3ccccc3c2)[C@@H]1OCc1ccc2ccccc2c1 | 16 (≈ 21.5 µM) |  | 64 (≈ 86 µM) | 32 (≈ 43 µM) | 8 (≈ 10.8 µM) | 64 (≈ 86 µM) | 16 (≈ 21.5 µM) | 32 (≈ 43 µM) | 16 (≈ 21.5 µM) | 4 (≈ 5.38 µM) | 32 (≈ 43 µM) | 128 (≈ 172 µM) | 2 (≈ 2.69 µM) | 32 (≈ 43 µM) | 32 (≈ 43 µM) | 32 (≈ 43 µM) | > 128 | 1 (≈ 1.34 µM) | 
5 | NC[C@H]1O[C@H](O[C@H]2[C@H](O)[C@@H](OCc3ccc4ccccc4c3)[C@H](N)C[C@@H]2N)[C@H](N)[C@@H](OCc2ccc3ccccc3c2)[C@@H]1O | 8 (≈ 13.3 µM) |  | 64 (≈ 106 µM) | 128 (≈ 212 µM) | 8 (≈ 13.3 µM) | 16 (≈ 26.5 µM) | 64 (≈ 106 µM) | 64 (≈ 106 µM) | 8 (≈ 13.3 µM) | 4 (≈ 6.64 µM) | > 128 | 16 (≈ 26.5 µM) | 8 (≈ 13.3 µM) | 128 (≈ 212 µM) | ≥ 128 | 8 (≈ 13.3 µM) | > 128 | 64 (≈ 106 µM) | 
6 | NC[C@@H]1O[C@H](O[C@H]2[C@@H](O)[C@H](O[C@@H]3[C@@H](O)[C@H](N)C[C@H](N)[C@H]3O[C@H]3O[C@H](CN)[C@@H](O)[C@H](O)[C@H]3N)O[C@@H]2CO)[C@H](N)[C@@H](O)[C@@H]1O [FRAMYCETIN] | 1 (≈ 1.63 µM) |  | 2 (≈ 3.25 µM) | 128 (≈ 208 µM) | 32 (≈ 52.1 µM) | > 128 | 4 (≈ 6.51 µM) | 1 (≈ 1.63 µM) | 1 (≈ 1.63 µM) | > 128 | 32 (≈ 52.1 µM) | 128 (≈ 208 µM) | 2 (≈ 3.25 µM) | 64 (≈ 104 µM) | 16 (≈ 26 µM) | 2 (≈ 3.25 µM) | > 128 | 0.5 (≈ 0.813 µM) | 
7 | N[C@H]1[C@@H](O[C@H]2[C@H](O)[C@@H](OCc3ccc4ccccc4c3)[C@H](N)C[C@@H]2N)O[C@H](CO)[C@@H](O)[C@@H]1OCc1ccc2ccccc2c1 | 32 (≈ 53 µM) |  | 128 (≈ 212 µM) | 64 (≈ 106 µM) | 16 (≈ 26.5 µM) | 16 (≈ 26.5 µM) | 64 (≈ 106 µM) | 64 (≈ 106 µM) | 32 (≈ 53 µM) | 16 (≈ 26.5 µM) | 128 (≈ 212 µM) | 16 (≈ 26.5 µM) | 8 (≈ 13.3 µM) | 128 (≈ 212 µM) | > 128 | 32 (≈ 53 µM) | > 128 | 64 (≈ 106 µM) | 
8 | CCCCCCCCCO[C@@H]1[C@@H](N)[C@@H](O[C@H]2[C@H](O)[C@@H](OCCCCCCCCC)[C@H](N)C[C@@H]2N)O[C@H](CN)[C@H]1O | 8 (≈ 13.9 µM) | 75 | 4 (≈ 6.96 µM) | 4 (≈ 6.96 µM) | 4 (≈ 6.96 µM) | 4 (≈ 6.96 µM) | 2 (≈ 3.48 µM) | 4 (≈ 6.96 µM) | 4 (≈ 6.96 µM) | 2 (≈ 3.48 µM) | 4 (≈ 6.96 µM) | 2 (≈ 3.48 µM) | 2 (≈ 3.48 µM) | 4 (≈ 6.96 µM) |  | 4 (≈ 6.96 µM) |  |  | selectivity ratio [20]: 2.5; selectivity ratio [15]: > 5; selectivity ratio [21]: 2.5; selectivity ratio [22]: 2.5
9 | CCCCCCO[C@@H]1[C@@H](N)[C@@H](O[C@H]2[C@H](O)[C@@H](OCCCCCC)[C@H](N)C[C@@H]2N)O[C@H](CN)[C@H]1OCCCCCC | 4 (≈ 6.96 µM) | 40 | 4 (≈ 6.96 µM) | 8 (≈ 13.9 µM) | 8 (≈ 13.9 µM) | 4 (≈ 6.96 µM) | 4 (≈ 6.96 µM) | 4 (≈ 6.96 µM) | 8 (≈ 13.9 µM) | 4 (≈ 6.96 µM) | 8 (≈ 13.9 µM) | 4 (≈ 6.96 µM) | 4 (≈ 6.96 µM) | 8 (≈ 13.9 µM) | 8 (≈ 13.9 µM) | 8 (≈ 13.9 µM) | 64 (≈ 111 µM) | 4 (≈ 6.96 µM) | 
10 | NC[C@H]1O[C@H](O[C@H]2[C@H](O)[C@@H](O)[C@H](N)C[C@@H]2N)[C@H](N)[C@@H](O)[C@@H]1O [NEAMINE] | 32 (≈ 99.3 µM) |  | 32 (≈ 99.3 µM) | > 128 | > 128 | > 128 | > 128 | 32 (≈ 99.3 µM) | 16 (≈ 49.6 µM) | > 128 | > 128 | ≥ 128 | 32 (≈ 99.3 µM) | > 128 | 32 (≈ 99.3 µM) | 16 (≈ 49.6 µM) | > 128 | 2 (≈ 6.2 µM) | 
11 | N[C@H]1[C@@H](O[C@H]2[C@H](O)[C@@H](OCc3cccc4ccccc34)[C@H](N)C[C@@H]2N)O[C@H](CO)[C@@H](OCc2cccc3ccccc23)[C@@H]1OCc1cccc2ccccc12 | 8 (≈ 10.8 µM) |  | 16 (≈ 21.5 µM) | 32 (≈ 43 µM) | 16 (≈ 21.5 µM) | 32 (≈ 43 µM) | 16 (≈ 21.5 µM) | 16 (≈ 21.5 µM) | 8 (≈ 10.8 µM) | 4 (≈ 5.38 µM) | 32 (≈ 43 µM) | 32 (≈ 43 µM) | 2 (≈ 2.69 µM) | 32 (≈ 43 µM) | 128 (≈ 172 µM) | 8 (≈ 10.8 µM) | 128 (≈ 172 µM) | 1 (≈ 1.34 µM) | 
